# Experimental data as given in ChEMBL document CHEMBL4765251, “Efficient identification of novel anti-glioma lead compounds by machine learning models” (Eur J Med Chem, 2020).
# What was measured:
# [1] = tested on: C6; test: Antiproliferative activity against rat C6 cells assessed as cell growth inhibition measured after 72 hrs by SRB assay; type: functional, cell-based; settings: C6, 72 h
# [2] = tested on: U-251; test: Antiproliferative activity against human U251MG cells assessed as cell growth inhibition measured after 72 hrs by SRB assay; type: functional, cell-based; settings: U-251, 72 h
# [3] = tested on: U-87 MG; test: Antiproliferative activity against human U87MG cells assessed as cell growth inhibition measured after 72 hrs by SRB assay; type: functional, cell-based, U-87MG ATCC
# Method in brief: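 U87MG human glioma cells grown in DMEM with 10% FBS at 37 °C, used up to 30 passages and treated at 40-50% confluence. Exposed to 0.1-100 µM for 72 h, with DMSO at most 0.1% final. TCA-fixed, stained with SRB, dye solubilized in Tris pH 10.5, read at 510 nm, expressed as % of DMSO controls. Mean ± SD of three independent assays.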
# [4] = Cytotoxicity against Wistar rat astrocytes assessed as cell growth inhibition measured after 72 hrs by SRB assay; type: cell-based, Astrocyte
# Method in brief: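 Primary astrocytes taken from the cortex of 2-day-old Wistar rats by mechanical dissociation, grown on poly-L-lysine in high-glucose DMEM and treated at 90% confluence (12-15 days). Exposed to 0.1-100 µM for 72 h, then SRB assay with absorbance read at 510 nm against DMSO controls. Mean ± SD of three independent assays.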
# [5] = tested on: Astrocyte; test: Cytotoxicity against Wistar rat astrocytes assessed as cell growth inhibition at 100 uM measured after 72 hrs by SRB assay; type: cell-based
# [6] = Selectivity index, ratio of CC50 for Wistar rat astrocytes to EC50 for rat C6 cells
# Method in brief: (§1)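 Selectivity index is astrocyte CC50 divided by the glioma-line EC50, both from 72 h SRB assays. No index is given when astrocyte cytotoxicity could not be calculated at the highest concentration tested.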
# [7] = Selectivity index, ratio of CC50 for Wistar rat astrocytes to EC50 for human U-251 MG cells; method in brief: as §1
# [8] = Selectivity index, ratio of CC50 for Wistar rat astrocytes to EC50 for human U87MG cells; method in brief: as §1
# [9] = species: Rattus norvegicus; test: Inhibition of TrxR in rat liver assessed as reduction in TNB formation using DTNB and NADPH as substrate at 100 uM preincubated with enzyme for 15 mins followed by NADPH addition by absorbance based analysis; type: tissue-based
# Method in brief: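 TrxR activity was measured at 37 °C in 100 mM potassium phosphate pH 7.0 with 2 mg/mL DTNB and 0.01 mg/mL enzyme. Enzyme was preincubated for 15 min with compound or DMSO, then the reaction was started with 0.2 mg/mL NADPH. TNB formation was followed at 412 nm (ε 13.6 mM-1 cm-1). Assays were run in duplicate, with enzyme-free blanks subtracted.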
Structure (SMILES),EC50 [2],EC50 [3],inhibition [9],EC50 [1],CC50 at 72 h [4],Activity [5],Ratio CC50/EC50 [6],Ratio CC50/EC50 [7],Ratio CC50/EC50 [8]
O=C(/C=C/c1ccc([N+](=O)[O-])cc1)c1ccc(N2CCCCC2)cc1,> 50 µM,,,> 50 µM,,Non-Toxic,,,
O=C(/C=C/c1ccc([N+](=O)[O-])o1)c1ccc(-n2ccnc2)cc1,22.6 µM,13.4 µM,,3.5 µM,45.3 µM,,12.9,2,3.4
O=C(/C=C/c1ccc(Cl)s1)c1ccc(N2CCCCC2)cc1,> 50 µM,,,36.6 µM,,Non-Toxic,,,
C[N+](=O)c1ccc(/C=C/C(=O)c2ccc(N3CCOCC3)cc2)o1,37.8 µM,9.8 µM,,6.6 µM,75.8 µM,,11.5,2,7.7
O=C(/C=C/c1ccc([N+](=O)[O-])o1)c1ccc(N2CCCC2)cc1,35.9 µM,35.4 µM,,16.4 µM,65.8 µM,,4,1.8,1.8
CC(C)(C)c1ccc(C(=O)/C=C/c2ccco2)cc1,16.4 µM,32.3 µM,3.6%,18.5 µM,88.7 µM,,,,
O=C(/C=C/c1ccco1)c1ccc(C2CCCCC2)cc1,26.4 µM,,,> 50 µM,,Non-Toxic,,,
CCCCc1ccc(C(=O)/C=C/c2ccco2)cc1,6.4 µM,12.3 µM,60.4%,8.4 µM,> 100 µM,,,,
O=C(/C=C/c1ccco1)c1ccc(N2CCOCC2)cc1,> 50 µM,,,23.6 µM,,Non-Toxic,,,
Cc1nonc1C(=O)c1no[n+]([O-])c1C(=O)c1nonc1C,> 50 µM,,,> 50 µM,,Non-Toxic,,,
CC(C)Oc1ccc(C(=O)NC(=S)Nc2cccc3ccccc23)cc1,> 50 µM,,,> 50 µM,,Non-Toxic,,,
O=C(/C=C/c1ccc([N+](=O)[O-])o1)c1ccc(C2CCCCC2)cc1,4.4 µM,9.5 µM,,5.1 µM,57.2 µM,,11.2,13,6
Cc1no[n+]([O-])c1C(=O)c1no[n+]([O-])c1C(=O)c1no[n+]([O-])c1C,> 50 µM,,,> 50 µM,,Non-Toxic,,,
CN(C)c1ccc(/C=C/C(=O)c2ccc(-c3ccccc3)cc2)cc1,> 50 µM,,,49.5 µM,,Non-Toxic,,,
O=C(/C=C/c1ccc([N+](=O)[O-])o1)c1ccc(N2CCNCC2)cc1,16.7 µM,4.9 µM,0%,1.5 µM,44.3 µM,,29.5,2.6,9
O=C(/C=C/c1cccc([N+](=O)[O-])c1)c1ccc(N2CCCCC2)cc1,20.3 µM,,,32.5 µM,,Non-Toxic,,,
O=C(/C=C/c1ccc([N+](=O)[O-])o1)c1ccc(N2CCCCC2)cc1,> 50 µM,,,48.7 µM,,Non-Toxic,,,

# More lines, main results first:
EC50 [2],EC50 [3],inhibition [9],Structure (SMILES),EC50 [1],CC50 at 72 h [4],Activity [5],Ratio CC50/EC50 [6],Ratio CC50/EC50 [7],Ratio CC50/EC50 [8]
23.3 µM,19.2 µM,,Cc1ccc(C(=O)/C=C/c2ccco2)cc1,7.8 µM,> 100 µM,,,,
> 50 µM,,,COc1ccc(/C=C/C(=O)c2ccc(-c3ccccc3)cc2)cc1,> 50 µM,,Non-Toxic,,,
> 50 µM,,,O=C(CS(=O)(=O)c1ccccc1)c1cc2ccccc2o1,> 50 µM,,Non-Toxic,,,
35.1 µM,,,O=C(/C=C/c1ccc(Cl)s1)c1ccc(-n2ccnc2)cc1,14.5 µM,,Non-Toxic,,,
> 50 µM,,,CC(=O)c1ccc(NCCC(=O)c2cccs2)cc1,46.6 µM,,Non-Toxic,,,
32.1 µM,,,COc1ccc(/C=C/C(=O)c2cccc(Br)c2)cc1,22.3 µM,,Non-Toxic,,,
24 µM,45.1 µM,,CSc1ccc(C(=O)/C=C/c2ccco2)cc1,14.4 µM,98 µM,,,,
10.1 µM,10.5 µM,,CCC(=O)Oc1cccc2ccc(/C=C/c3ccccc3[N+](=O)[O-])nc12,6.3 µM,55.2 µM,,8.7,5.4,5.3
14.2 µM,3.9 µM,56.4%,CSc1ccc(C(=O)/C=C/c2ccc([N+](=O)[O-])o2)cc1,1.6 µM,28.4 µM,,17.7,2,7.3
> 50 µM,,,Cc1ccc(S(=O)(=O)CC(=O)c2ccc(Cl)cc2Cl)cc1,> 50 µM,,Non-Toxic,,,
12.5 µM,5.2 µM,,O=C(/C=C/c1ccc([N+](=O)[O-])o1)c1ccc(I)cc1,2.1 µM,68.2 µM,,32.5,5.4,13.1
21.4 µM,13.4 µM,,COc1ccc(/C=C/C(=O)c2cccc(I)c2)cc1,14.6 µM,> 100 µM,,>6.8,>4.7,>7.5
9.4 µM,10.1 µM,,O=C(/C=C/c1ccc([N+](=O)[O-])s1)c1ccc(-n2ccnc2)cc1,1.9 µM,40.4 µM,,21.3,4.3,4
24.6 µM,,,O=C(/C=C/c1ccc([N+](=O)[O-])o1)c1ccc(-c2ccccc2)cc1,17.7 µM,,Non-Toxic,,,
44.5 µM,,,CC(C)(C)c1ccc(C(=O)/C=C/c2ccc([N+](=O)[O-])o2)cc1,28.6 µM,,Non-Toxic,,,
> 50 µM,,,Cc1ccc(S(=O)(=O)CC(=O)c2cccc([N+](=O)[O-])c2)cc1,> 50 µM,,Non-Toxic,,,
21.4 µM,12.6 µM,,O=C(/C=C/c1ccc([N+](=O)[O-])o1)c1ccc(Br)cc1,2.7 µM,85.4 µM,,31.6,3.9,6.7
> 50 µM,,,Cc1ccc(N2C(=O)CC(Sc3ncccc3C(=O)O)C2=O)cc1Cl (stereo not given),> 50 µM,,Non-Toxic,,,
> 50 µM,,,Cc1ccc(S(=O)(=O)/N=C/c2ccc(F)cc2)cc1,48.9 µM,,Non-Toxic,,,
